# From ChEMBL document CHEMBL4411315, “Discovery of Novel Dual Histone Deacetylase and Mammalian Target of Rapamycin Target Inhibitors as a Promising Strategy for Cancer Therapy” (J Med Chem, 2019)
# Activity calls are given as the source filed them. The calls are words filed in the database; no cut-off is given here.
# What was measured:
# [1] = target: Protein deacetylase HDAC6 (Homo sapiens) (UniProt Q9UBN7); experiment: Inhibition of HDAC6 in human MV4-11 cells assessed as increase in alpha-tubulin acetylation after 6 hrs by Western blot analysis; format: cell-based
# Procedure, shortened: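 MV4-11 cells treated 6 h at 0.01, 0.1 or 1 μM. Whole-cell protein extracted in RIPA buffer and quantified by BCA. 30 μg protein run on SDS-PAGE and transferred to PVDF. Blocked 1 h in 5% milk, primary antibody overnight at 4 °C, HRP secondary 1 h, ECL detection. Acetyl-histone H3 and acetyl-α-tubulin probed, with GAPDH as loading control.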
# MV4-11 [2] = experiment: Cell cycle arrest in human MV4-11 cells assessed as accumulation at S phase at 1.25 nM after 24 hrs by propidium iodide/RNase staining-based FACS analysis (reference value: 36.42%); format: functional
# MM1.S [3] = experiment: Induction of apoptosis in human MM1S cells assessed as necrotic cells at 320 nM after 48 hrs by Annexin V-FITC/propidium iodide staining-based flow cytometric analysis (reference value: 0.32%); format: functional
# MV4-11 [4] = experiment: Induction of apoptosis in human MV4-11 cells assessed as early apoptotic cells at 80 nM after 48 hrs by Annexin V-FITC/propidium iodide staining-based flow cytometric analysis (reference value: 10.7%); format: functional
# [5] = target: T1, Serine/threonine-protein kinase mTOR (Homo sapiens, UniProt P42345); experiment: Inhibition of recombinant N-terminal FLAG-tagged human mTOR (1362 to end residues) using ULight-4E-BP1 (Thr37/46) peptide as substrate after 1 hr by fluorescence assay
# Procedure, shortened: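 mTOR enzyme, ATP, compound and ULight-4E-BP1 (Thr37/46) peptide in kinase buffer were incubated 1 h at room temperature. EDTA quench plus Eu-anti-phospho-4E-BP1 antibody was added and equilibrated 1 h. TR-FRET was read at excitation 320 or 340 nm and emission 665 nm. Curves were fitted, and values are means of at least two experiments.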
# MM1.S [6] = experiment: Cell cycle arrest in human MM1S cells assessed as accumulation at G2/M phase at 10 nM after 24 hrs by propidium iodide/RNase staining-based FACS analysis (reference value: 26.29%); format: functional
# MV4-11 [7] = experiment: Induction of apoptosis in human MV4-11 cells assessed as viable cells at 320 nM after 48 hrs by Annexin V-FITC/propidium iodide staining-based flow cytometric analysis (reference value: 84.1%); format: functional; settings: MV4-11, 48 h, read-out: Activity
# MM1.S [8] = experiment: Cell cycle arrest in human MM1S cells assessed as accumulation at G0/G1 phase at 2.5 nM after 24 hrs by propidium iodide/RNase staining-based FACS analysis (reference value: 49.22%); format: functional
# MM1.S [9] = experiment: Induction of apoptosis in human MM1S cells assessed as early apoptotic cells at 80 nM after 48 hrs by Annexin V-FITC/propidium iodide staining-based flow cytometric analysis (reference value: 0.38%); format: functional
# MM1.S [10] = experiment: Induction of apoptosis in human MM1S cells assessed as late apoptotic cells at 20 nM after 48 hrs by Annexin V-FITC/propidium iodide staining-based flow cytometric analysis (reference value: 0.42%); format: functional
# MM1.S [11] = experiment: Induction of apoptosis in human MM1S cells assessed as necrotic cells at 10 nM after 48 hrs by Annexin V-FITC/propidium iodide staining-based flow cytometric analysis (reference value: 0.32%); format: functional
# MM1.S [12] = experiment: Cell cycle arrest in human MM1S cells assessed as accumulation at S phase at 2.5 nM after 24 hrs by propidium iodide/RNase staining-based FACS analysis (reference value: 24.49%); format: functional
# [13] = target: T1, Serine/threonine-protein kinase mTOR; experiment: Inhibition of mTOR in human MV4-11 cells assessed as decrease in ERK phosphorylation after 24 hrs by Western blot analysis; format: cell-based
# Procedure, shortened: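 Treatment of MV4-11 cells lasted 24 h at 0.01, 0.1, 1 and 10 μM. Lysis in RIPA buffer and BCA quantitation, then 30 μg protein by SDS-PAGE, PVDF transfer, 5% milk block, primary antibody overnight at 4 °C, HRP secondary 1 h and ECL detection. p-p70S6K (T389), p-4EBP1 (S65), p-Akt (S473) and p-ERK were probed.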
# Histone deacetylase 3 = Histone deacetylase 3 (Homo sapiens, UniProt O15379); experiment: Inhibition of recombinant full length HDAC3 (unknown origin) using Ac-peptide-AMC as substrate preincubated for 15 mins followed by substrate addition and measured after 1 hr by fluorescence assay
# MM1.S [14] = experiment: Induction of apoptosis in human MM1S cells assessed as viable cells at 160 nM after 48 hrs by Annexin V-FITC/propidium iodide staining-based flow cytometric analysis (reference value: 98.9%); format: functional; settings: read-out: Activity
# [15] = target: FKBP12A/mTOR (Homo sapiens) (UniProt P62942+P42345); experiment: Inhibition of human recombinant MTOR/FKBP12 expressed in mammalian expression system assessed as residual activity at 1 uM
# Procedure, shortened: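 Radiometric kinase panel (99 kinases) run at 1 μM inhibitor in duplicate with [γ-33P]ATP, kinase-specific buffer and substrate at room temperature. The reaction was started with Mg/ATP and stopped with 0.5% phosphoric acid, then spotted on P30 filtermat, washed and scintillation counted. Results are expressed as % remaining activity versus DMSO control.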
# MM1.S [16] = experiment: Induction of apoptosis in human MM1S cells assessed as late apoptotic cells at 10 nM after 48 hrs by Annexin V-FITC/propidium iodide staining-based flow cytometric analysis (reference value: 0.42%); format: functional
# MV4-11 [17] = experiment: Antitumor activity against human MV4-11 cells xenografted in NOD/SCID mouse assessed as tumor growth inhibition at 10 mg/kg, iv administered every 2 days for 6 days and measured every 2 days post last dose by caliper method relative to control; format: functional; settings: MV4-11, iv, read-out: TGI
# Procedure, shortened: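 Female NOD/SCID mice aged 5-6 weeks received 10^7 MV4-11 cells in 100 μL serum-free IMDM s.c. into the right flank. At 100-200 mm3 the mice were randomized, 6 per group. Dosing was i.v. at 10 mg/kg every 2 days, in saline with 2.5% DMSO and 10% cyclodextrin at pH 9. Tumours were measured by caliper every 2 days, with volume = length × width² × 0.5, and were weighed at sacrifice.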
# MM1.S [18] = experiment: Cell cycle arrest in human MM1S cells assessed as accumulation at S phase at 1.25 nM after 24 hrs by propidium iodide/RNase staining-based FACS analysis (reference value: 24.49%); format: functional
# Histone deacetylase 1 = Histone deacetylase 1 (Homo sapiens, UniProt Q13547); experiment: Inhibition of recombinant full length HDAC1 (unknown origin) using Ac-peptide-AMC as substrate preincubated for 15 mins followed by substrate addition and measured after 1 hr by fluorescence assay
# MM1.S [19] = experiment: Induction of apoptosis in human MM1S cells assessed as necrotic cells at 20 nM after 48 hrs by Annexin V-FITC/propidium iodide staining-based flow cytometric analysis (reference value: 0.32%); format: functional
# Histone deacetylase 5 = Histone deacetylase 5 (Homo sapiens, UniProt Q9UQL6); experiment: Inhibition of recombinant full length N-terminal GST-tagged human HDAC5 expressed in baculovirus expression system using Ac-peptide-AMC as substrate preincubated for 15 mins followed by substrate addition and measured after 1 hr by fluorescence assay
# MV4-11 [20] = experiment: Cell cycle arrest in human MV4-11 cells assessed as accumulation at G0/G1 phase at 1.25 nM after 24 hrs by propidium iodide/RNase staining-based FACS analysis (reference value: 44.79%); format: functional
# Sequence of Histone deacetylase 3 (O15379 whole entry): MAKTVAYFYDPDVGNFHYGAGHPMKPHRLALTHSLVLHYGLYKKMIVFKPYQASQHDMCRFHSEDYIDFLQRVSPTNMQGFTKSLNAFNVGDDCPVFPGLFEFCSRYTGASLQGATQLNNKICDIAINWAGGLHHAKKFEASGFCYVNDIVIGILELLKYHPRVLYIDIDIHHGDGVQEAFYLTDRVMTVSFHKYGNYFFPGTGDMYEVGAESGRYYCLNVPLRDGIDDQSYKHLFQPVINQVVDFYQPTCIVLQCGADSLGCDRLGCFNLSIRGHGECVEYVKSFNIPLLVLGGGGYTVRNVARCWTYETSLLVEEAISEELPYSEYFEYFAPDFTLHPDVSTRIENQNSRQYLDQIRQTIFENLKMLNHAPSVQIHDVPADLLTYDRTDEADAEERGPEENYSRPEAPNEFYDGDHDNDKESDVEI
# Sequence of Protein deacetylase HDAC6 (Homo sapiens) (Q9UBN7 whole entry): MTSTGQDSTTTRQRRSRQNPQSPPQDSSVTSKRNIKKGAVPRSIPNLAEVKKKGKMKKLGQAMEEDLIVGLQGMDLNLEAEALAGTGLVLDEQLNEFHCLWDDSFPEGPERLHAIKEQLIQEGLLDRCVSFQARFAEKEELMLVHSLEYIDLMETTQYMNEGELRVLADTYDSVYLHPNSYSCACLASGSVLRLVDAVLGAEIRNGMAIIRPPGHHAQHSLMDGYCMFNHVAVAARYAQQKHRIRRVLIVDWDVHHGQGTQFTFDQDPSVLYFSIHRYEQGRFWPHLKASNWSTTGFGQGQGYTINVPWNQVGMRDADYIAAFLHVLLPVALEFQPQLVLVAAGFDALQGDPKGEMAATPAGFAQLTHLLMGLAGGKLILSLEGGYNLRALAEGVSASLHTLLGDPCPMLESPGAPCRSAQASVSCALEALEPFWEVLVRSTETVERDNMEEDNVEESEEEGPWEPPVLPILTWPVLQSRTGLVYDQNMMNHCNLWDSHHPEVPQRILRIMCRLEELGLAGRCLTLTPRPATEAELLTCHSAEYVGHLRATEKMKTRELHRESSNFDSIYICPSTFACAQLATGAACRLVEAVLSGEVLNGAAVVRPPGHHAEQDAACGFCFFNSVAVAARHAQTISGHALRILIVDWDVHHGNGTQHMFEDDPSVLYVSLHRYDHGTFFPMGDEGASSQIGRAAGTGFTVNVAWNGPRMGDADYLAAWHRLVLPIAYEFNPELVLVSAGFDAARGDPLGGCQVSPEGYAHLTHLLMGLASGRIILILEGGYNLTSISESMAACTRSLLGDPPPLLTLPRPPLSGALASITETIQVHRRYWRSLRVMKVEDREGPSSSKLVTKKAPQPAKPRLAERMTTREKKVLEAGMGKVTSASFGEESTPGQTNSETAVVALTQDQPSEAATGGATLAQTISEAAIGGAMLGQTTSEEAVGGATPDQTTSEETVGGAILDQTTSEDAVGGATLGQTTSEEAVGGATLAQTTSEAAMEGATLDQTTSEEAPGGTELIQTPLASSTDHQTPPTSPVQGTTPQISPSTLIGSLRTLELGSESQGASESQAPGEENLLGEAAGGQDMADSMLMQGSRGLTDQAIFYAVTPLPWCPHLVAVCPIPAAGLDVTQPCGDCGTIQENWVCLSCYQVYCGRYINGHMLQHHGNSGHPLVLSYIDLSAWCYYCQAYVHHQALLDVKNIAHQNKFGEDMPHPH
# Sequence of Histone deacetylase 1 (Q13547 whole entry): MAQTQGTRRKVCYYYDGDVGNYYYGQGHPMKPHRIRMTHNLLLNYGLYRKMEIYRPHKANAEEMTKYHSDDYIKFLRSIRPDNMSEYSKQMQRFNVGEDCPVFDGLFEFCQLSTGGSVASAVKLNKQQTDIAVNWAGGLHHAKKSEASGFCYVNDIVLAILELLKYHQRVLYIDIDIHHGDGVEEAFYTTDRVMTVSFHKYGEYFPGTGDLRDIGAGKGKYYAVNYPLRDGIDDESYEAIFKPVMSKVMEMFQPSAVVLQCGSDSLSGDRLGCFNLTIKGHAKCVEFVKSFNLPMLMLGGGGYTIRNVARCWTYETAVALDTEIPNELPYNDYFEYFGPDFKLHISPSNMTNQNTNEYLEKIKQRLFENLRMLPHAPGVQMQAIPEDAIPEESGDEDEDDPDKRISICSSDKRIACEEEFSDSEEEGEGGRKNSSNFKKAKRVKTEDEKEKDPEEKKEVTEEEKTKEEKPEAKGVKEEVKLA
# Sequence of Histone deacetylase 5 (Q9UQL6 whole entry): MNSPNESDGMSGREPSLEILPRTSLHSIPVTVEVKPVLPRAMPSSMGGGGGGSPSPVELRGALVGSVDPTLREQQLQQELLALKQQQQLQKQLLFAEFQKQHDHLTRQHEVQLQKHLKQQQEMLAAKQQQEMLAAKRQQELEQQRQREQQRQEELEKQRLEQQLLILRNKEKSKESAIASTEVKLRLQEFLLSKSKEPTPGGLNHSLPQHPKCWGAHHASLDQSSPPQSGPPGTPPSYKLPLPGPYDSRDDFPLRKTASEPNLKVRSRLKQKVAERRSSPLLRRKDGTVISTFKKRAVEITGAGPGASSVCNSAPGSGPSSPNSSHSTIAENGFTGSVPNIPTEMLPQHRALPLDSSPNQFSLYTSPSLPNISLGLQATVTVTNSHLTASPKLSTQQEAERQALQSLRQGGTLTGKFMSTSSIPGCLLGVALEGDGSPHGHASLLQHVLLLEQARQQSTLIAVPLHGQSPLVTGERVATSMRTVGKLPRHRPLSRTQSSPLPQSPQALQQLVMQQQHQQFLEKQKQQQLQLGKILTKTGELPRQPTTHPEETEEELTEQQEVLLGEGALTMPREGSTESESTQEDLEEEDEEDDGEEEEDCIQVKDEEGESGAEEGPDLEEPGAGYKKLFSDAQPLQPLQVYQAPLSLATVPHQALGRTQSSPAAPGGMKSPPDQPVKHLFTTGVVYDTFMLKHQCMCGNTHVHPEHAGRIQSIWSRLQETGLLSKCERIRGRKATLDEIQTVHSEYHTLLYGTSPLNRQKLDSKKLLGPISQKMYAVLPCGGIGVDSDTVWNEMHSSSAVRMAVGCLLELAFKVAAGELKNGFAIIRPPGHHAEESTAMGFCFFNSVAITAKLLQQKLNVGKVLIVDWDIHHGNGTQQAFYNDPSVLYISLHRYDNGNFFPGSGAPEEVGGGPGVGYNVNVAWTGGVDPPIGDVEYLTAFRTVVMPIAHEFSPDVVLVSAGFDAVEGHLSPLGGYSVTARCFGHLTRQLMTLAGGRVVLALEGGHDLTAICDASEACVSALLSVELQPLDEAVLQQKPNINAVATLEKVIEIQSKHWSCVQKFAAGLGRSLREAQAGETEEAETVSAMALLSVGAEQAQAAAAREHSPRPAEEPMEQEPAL
# Sequence of FKBP12A/mTOR (Homo sapiens) (P62942 2-108 limits assumed, other chains not shown): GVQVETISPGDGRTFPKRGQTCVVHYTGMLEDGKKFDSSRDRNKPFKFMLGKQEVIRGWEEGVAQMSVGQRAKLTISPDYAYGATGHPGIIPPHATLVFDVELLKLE
structure (smiles),measurement,setting,value
C[C@@H]1CN(C(=O)Nc2ccc(-c3nc(N4CCOCC4)c4cnn(CCCCCCC(=O)NO)c4n3)cc2)CCO1,inhibition,[1],Dose-dependent effect
same,Activity,MV4-11 [2],34.16%
same,Activity,MM1.S [3],2.2%
same,Activity,MV4-11 [4],37.6%
same,IC50,[5],1.2 nM
same,Activity,MM1.S [6],20.43%
same,viability at 0.32 µM,MV4-11 [7],2.57%
same,Activity,MM1.S [8],52.62%
same,Activity,MM1.S [9],7.95%
same,Activity,MM1.S [10],4.78%
same,Activity,MM1.S [11],0.31%
same,Activity,MM1.S [12],21.59%
same,inhibition,[13],Dose-dependent effect
same,IC50,Histone deacetylase 3,1.47 nM
same,viability at 0.16 µM,MM1.S [14],13.8%
same,inhibition,[15],Active
same,Activity,MM1.S [16],1.49%
same,inhibition in vivo at 10 mg/kg,MV4-11 [17],53.1%
same,Activity,MM1.S [18],22.05%
same,IC50,Histone deacetylase 1,0.19 nM
same,Activity,MM1.S [19],1.05%
same,IC50,Histone deacetylase 5,> 1000 nM
same,Activity,MV4-11 [20],46.85%
